Data taken from the EternaBench riboswitch data.

Test system: MS2 coat protein
Experiment: apparent Kd, MS2 coat protein; higher = weaker binding; RNA-MaP array; FMN 200 µM where present
In short: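 The apparent Kd is the median of filtered binding-curve fits, one per cluster, to green signal normalised to red-channel RNA signal and control-cluster median Fmax. The clusters were on Illumina sequencing chips, and stalled E. coli RNA polymerase had transcribed the designs on them. Titration used SNAP-549-labelled MS2 coat protein from 0.7 or 1.5 nM, doubling to 3 µM, without and then with constant ligand, in 100 mM Tris-HCl pH 7.5, 80 mM KCl, 4 mM MgCl2, BSA, DTT, yeast tRNA and Tween-20.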

[1] = designed as: OFF switch for flavin mononucleotide, no ligand
[2] = ligand present: flavin mononucleotide, designed as: OFF switch for flavin mononucleotide
[3] = designed as: ON switch for flavin mononucleotide, no ligand
[4] = ligand present: flavin mononucleotide, designed as: ON switch for flavin mononucleotide

Sequence | apparent Kd [1] [nM] | apparent Kd [2] [nM] | apparent Kd [3] [nM] | apparent Kd [4] [nM]
CUUGUUUAAGUGAGGAUAUACUGUUAGUAAUGAUUGUAGAAGGUACAUGAGGAUCACCCAUGUUUAUUUAUAUU | 17.8 | 16.7 |  | 
GCGUACAUAUCAGGAUAUCAUUGAAUGGAUUAACACAGUGAAUACAUGAGGAUCACCCAUGUGCUUGAGAAGGGAUUACAACGC | 10.9 | 9.4 |  | 
GUGCUCGUGUGAGGAUAUGCUUCCGUUUCGGCUGCAGAAGGUACUAUUAUACAUGAGGAUCACCCAUGUCGCUUUUCUCCGGUG |  |  | 26.6 | 27.5
CUAUUUUGUGCCUCAUUUACAUGAGGAUCACCCAUGUUAACUUAGGAUAUAUUUAUAUUGUUAGAGUAGAAGGAAGUACAUUUU | 162 | 133 |  | 
AAAUACAGAGGAUAUGUACGAAUUGACAUGAGGAUCACCCAUGUGACUUCGUGCACUUUGACAGAAGGCUGGGAAU | 16.8 | 32.7 |  | 
GGUCGUCACAUUAACAUGAGGAUCACCCAUGUCUCUAGACAUGAGGAUAUGGAUCCUAAUUGGAUCCAGAAGGCAUGGACGACC |  |  | 1490 | 142
CCGCCAUAAGUCAGGAUAUUCUUUAAGUUGUUGGAGAAGAAGGGACAUGAGGAUCACCCAUGUAAUAGGCCUCA | 842 | 598 |  | 
ACUUGUAAGCAGAAGGCAGUCAUUAUAUUAAUCAUGUAGACAUGAGGAUCACCCAUGUAGAGUACUGAGGAUAUGCAUCGAUAG | 11 | 7.34 |  | 
UUACUAUUGGAGAAGGGUCGAUAAUAUAUAAUGGCAGGAUAUCCAACAUGAGGAUCACCCAUGUUUCACCCAUAUGAGGAUCAC | 54.2 | 24.1 |  | 
GGCAUGUGGGCAGGAUAUAACUCGGUCUCUAGGUUAGAAGGGCCACACAUGAGGAUCACCCAUGUCGACCAGGCAGUCCUCCCU | 26.2 | 60.5 |  | 
AGAUUAUGAGGAUAUCGAGUUUAGUACAUGAGGAUCACCCAUGUUAUCCAGGUCUCGUUUCGAGAAGGCAUGAUUC | 33.5 | 30.9 |  | 
CAAUUGGCACAGAAGGGUGACAUGAGGAUCACCCAUGUAGCGUGGCACUCAGGAGAAGCCACGCCACAGGAUAUGUGCCGGCAC |  |  | 73.6 | 37.1
UUGGACGUCGUAGGAUAUGUAGGAUAUUCCUACAUGAGGAUCACCCAUGUUGACAUGGAAGAAGGACAGAAAGACGAUGUCCAU |  |  | 333 | 6.63
UAAUCUCAGAUAGGAUAUAUAGGAUGAUUUAAGACCGAACAUGAGGAUCACCCAUGUGAUUAUCUGUAGAAGGAUCAAUGACCC |  |  | 285 | 246
AGCAUGCUAGGAUAUACGGGACAUUAGGGUUCGUCGUAUGGACAUGAGGAUCACCCAUGUAGAAGGAGCGUGCA | 20.7 | 44.2 |  | 
CAGUACUGAGGAUAUACAUGAGGAUCACCCAUGUCCCAAAAGUAGGAUACUACUAUUAGUAGAAGGCAGUACUG | 37.4 | 323 |  | 
CCUCGACAUGAGGAUCACCCAUGUCAGGAUAUUGUGUUUCGGGUUUUUUACCUUUAGGCAAGAAGGGAUGUGUG | 15.8 | 22.4 |  | 
AACUGACAUGAGGAUCACCCAUGUCAGGAUAUGACUUGAUAGAAAAAAAAAUAUCAUGUCAGAAGGGACAUGAA | 16.4 | 13.5 |  | 
CAGUCUACAGGAUAUACAUGAGGAUCACCCAUGUGUAUCAACCUUCUGUGAUCCUCAUGUAGAAGGGUAGACUG | 13.5 | 10.9 |  | 

Sequence | apparent Kd [1] [nM] | apparent Kd [2] [nM] | apparent Kd [3] [nM] | apparent Kd [4] [nM]
GUAGCUAUCGGAGGAUAUUCAUACUGGAAACGGACAUGAGGAUCACCCAUGUGGCGAAAGCCUUGGGAGAAGGCCGAUCGCUAC |  |  | 123 | 8.13
UCGUUGUCAGGAUAUCGUGUAUACAACGUUAGUUCUAUGUGCGAGAAGGGACAUGAGGAUCACCCAUGUUACGU | 69.2 | 213 |  | 
GAAAAGGUAGGAUAUACGAAAAAAAAGGGUAGAAAAAAAAAACAUGAGGAUCACCCAUGUAGAAGGACCAAAAG | 39.6 | 93.2 |  | 
AUUUCAUUCCUUCGACCAUUACCGAGAAGGGUCCACAUGAGGAUCACCCAUGUGGUCCUGAGCGGACAGGAUAUCGGAGUCGGG | 18.2 | 17.7 |  | 
UUUGAAUAAGUGAGGAUAUACUGUUAGUAUUGAUUGUAGAAGGUACAUGAGGAUCACCCAUGUUUAGUAUUUAU | 16.3 | 15.9 |  | 
CAGCGCUGUCGAGAGGAUAUGCGGUGAUGGACAUGAGGAUCACCCAUGUUAGCGAUAGCAUUACUGUAGAAGGCUCUACAGCUGC |  |  | 30.6 | 13
UCUGCCGCCGUGAGGAUAUGCCCAAACAAAAGCGGGCAGAAGGCACAUGAGGAUCACCCAUGUCCCGCGGUUUU | 18.5 | 37 |  | 
CAAAAGCGAGGAUAUACAUGAGGAUCACCCAUGUGGCAGCCAUGUAGGAGUGACGUCGGUAGAAGGCGCACCCU | 99.8 | 141 |  | 
UUUUAACAUGAGGAUCACCCAUGUGAGGAUAUCGAAAUUUAUAUUAAUAUUAAUUAAUCGAGAAGGCACAUUUU | 106 | 113 |  | 
CGGAUGUGAGGAUAUACAUGAGGAUCACCCAUGUGAGCCAGCUAGCUGACUGGCUCAUGUAGAAGGCACGUCUG | 50.3 | 120 |  | 
CUUUUGUGAGGAUAUCAGUAGUAGAACAAUAGUACUACUACUGAGAAGGCACAUGAGGAUCACCCAUGUUUCUC | 62.3 | 302 |  | 
UACCACCGCACGGACACGUCGAGUCAGGAUAUACAUGAGGAUCACCCAUGUGAAGGCCGGUUCAUGUAGAAGGGACAGGCGUUG | 49.8 | 100 |  | 
CUGAUGUGAGGAUAUCAACGCCAUGUCUUUGACAUGGCGCAUGAGAAGGCACAUGAGGAUCACCCAUGUACUUC | 23.3 | 125 |  | 
AAAUAAAGUACCUAGAUAUCCUCACAUGAGGAUCACCCAUGUCAGGAUAUUUGUCCUAAAAGGACAGAGAAGGGACAAGGUAUA | 5.52 | 9.72 |  | 
AAUUAUUGAUGAGGAUAUUGUGGUGAAACACCACAAGAAGGCAUUAUACACAUGAGGAUCACCCAUGUGAGCCUGAUGCUUAUG | 16.7 | 21.2 |  | 
GGAUAGGACAGAGGAUAUACGUGCUAGAGAUACUAGCAAAUUUUCCUCACAUGAGGAUCACCCAUGUAGAAGGCUGUCCUAUCG | 24.6 | 511 |  | 
GACGUACAUGAGGAUCACCCAUGUACAGACGUACAAGGAUAUGUGUGGAAACCGUACUAUACAGAAGGUGUUUGUC |  |  | 15.7 | 15
GCUAGUAUUGCAGGAUAUUGAGAAUAAUUUUGGCAAGAAGGGCAUAACAUGAGGAUCACCCAUGUAUUCCUUAGUGAUACUAGC | 6.58 | 6.11 |  | 
UUCAGCUCGUGAGGAUAUACAUGUGCUGGAAACAGCAUUAAAUUUUUCACAUGAGGAUCACCCAUGUAGAAGGCACGAGCUGAG | 16.6 | 39.8 |  | 

Sequence | apparent Kd [1] [nM] | apparent Kd [2] [nM] | apparent Kd [3] [nM] | apparent Kd [4] [nM]
AAAAUGUGAGGAUAUCCGAAGGCGUCUGAUAGACGAGGCUAGGAGAAGGCACAUGAGGAUCACCCAUGUAAAAA | 46.6 | 95.1 |  | 
UGUGUGUGACAGGAUAUGCUGGUUGUGUGGCGGGUAGAAGGGUCUACAUGAGGAUCACCCAUGUGGCCGGUUGG | 22.8 | 21.5 |  | 
UGGUACAUCAUAGGAUAUCGUGUGUAAACAUGAGGAUCACCCAUGUCAUACGAGAGUAUGUCGAUCGAGAAGGGUGAUGUACCU |  |  | 75.2 | 25.8
AUGCGGUCAGGAUAUGCAUGGCGGGACUUGCGUCGUGGCGUGGAGAAGGGACAUGAGGAUCACCCAUGUGGAGU | 79 | 45.2 |  | 
UGUGUCAUCGAGAAGGCCUCAACAUGAGGAUCACCCAUGUUGUAAUAUGGGAGGAUAUCGAUGAUACAGCUACGUUUCGUAGCA |  |  | 19 | 6.11
ACUAUACGAGGAUAUACUGUCGGGCCUCGGGCAUACAUACGACAUGAGGAUCACCCAUGUAGAAGGCGUUUACU | 34.3 | 61.6 |  | 
GCACAUUUGUAAGGAUAUACAACAUGAGGAUCACCCAUGUGAUUGAAUUUAGUAGAAGGUACAGAAAUGAGUAUCACUUUUGUA |  |  | 16.8 | 10.9
UGGUACUAGGGAGGAUAUGGGAAGAUACAUGAGGAUCACCCAUGUUUAAGAAUGCCGAGAGACAACUAGAAGGCCCUAGUACCU |  |  | 240 | 22.2
GCGUGGUGUCUAGGAUAUGCCGUGCAACGAGGAGCAGAAGGAGACAUGAGGAUCACCCAUGUAAGCUUAGCCGCUCACAGAGGG | 26.8 | 73.7 |  | 
GGUUGGCGAGGAUAUACAUGAGGAUCACCCAUGUGGUCCUGCGGUGGUCUCGCCCUUUGUAGAAGGCGCGGGUC | 35.7 | 30.6 |  | 
GCCAUCGCAUGAGGAUAUGCUCCCGUUUCGGGAGCAGAAGGCAUGUCAAAAGACAUGAGGAUCACCCAUGUAGUUAAGAUGGCA |  |  | 122 | 7.89
CUCGUGUCAGGAUAUCGAUGGCGCCUCCGGGCGCCCGAACGCGAGAAGGGACAUGAGGAUCACCCAUGUAAAAC | 71.8 | 159 |  | 
GGAUUUUCUGAGGAUAUUGCAUCACCCGAUUUAUAAGAAGGCAGAACAUGAGGAUCACCCAUGUGGGUCUCCAG | 28.6 | 58 |  | 
UUACAUACAAAGGUACAUGAGGAUCACCCAUGUUUGUUGGGAAGAAGGGUAACAGUACUACAUAUAUAGGAUAUUUCACAAAUG |  |  | 106 | 73.4
UCGGGCAACCGAAAUAGGACGGCUGAGGAUAUGACAUGAGGAUCACCCAUGUACAGGGCCACAGGUCAGAAGGCAGCCUUUUGG | 161 | 36.5 |  | 
AACUUGCGCACAGGAUAUCCACGGAGCGGACGUGGAGAAGGGUGACAUGAGGAUCACCCAUGUACGUAAGUCUAGAUCACUUCC |  |  | 198 | 19.1
AAAUUCUGAGGAUAUCGAUGUUUGUACAUGAGGAUCACCCAUGUCCUUUUUAUUUAAUCCCGAGAAGGCAGUGUAU | 29 | 25.8 |  | 
CCAUGUCUAUGAGGAUAUCCGAAUUAGCGUUUGACAACGAUGAGUUCUCCAGGAGAAGGCAUGGACAUGAGGAUCACCCAUGUA | 29.6 | 75.5 |  | 
